Source: PubChem BioAssay
HIV Rev-RRE inh: HIV Rev-RRE protein-RNA interaction inhibition; Rev peptide-RRE RNA binding, FRET; 97,000 tested, 0.79% active; inhibition, % at 8 µM; AID 704; P05866;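 active = inhibition above the screen-wide mean plus 3 SD, cut at about 35% in these data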;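 note: 0% = median DMSO wells and 100% = median Neomycin B control wells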
Target sequence (P05866 whole entry, looked up): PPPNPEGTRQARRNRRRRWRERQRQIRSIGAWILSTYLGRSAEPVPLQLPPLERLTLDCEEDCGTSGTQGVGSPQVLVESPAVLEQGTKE
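Material: labelled RRE RNA duplex and labelled Rev peptide / Buffer or medium: HEPES pH 7.5 salt buffer with EDTA / Compound dosing: single point, 8 µM final nominal compound concentration / Benchmarks: DMSO low control, neomycin B high control / Timing: 5 min preincubation and 15 min binding, 25 °C / Technique: FRET fluorescence readout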
EphB4 antag: blocks human EphB4 binding to ephrin-B2 | P54760 | EphB4 LBD / TNYL-RAW-Alexa532 peptide, fluorescence polarization | inhibition, % at 7 µM | 97,000 tested, 0.15% active | AID 720;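 active = inhibition above the screen-wide mean inhibition plus 3 SD, cut at about 15% in these data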;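 note: 0% = DMSO wells and 100% = excess unlabeled TNYL-RAW peptide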
hDAT+cocaine: human DAT dopamine uptake with cocaine, either direction; Q01959; LLC-PK1 hDAT cells, [14C]-dopamine uptake with cocaine IC80; actives deviate in either direction; 110,000 tested, 1.3% active; B-score at 10 µM; AID 449768;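 active = Z score or B-score, a plate-position-corrected score, falls beyond the plate's 99.7% confidence bounds, in either direction; inactive = both scores lie inside the 99.7% bounds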;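 note: scored against the spread of the other compound wells on the same plate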
Cav3 T inh: blocks human Cav3.2 T-type calcium channel. O95180. Cav3.2-expressing cells, Fluo-4 calcium fluorescence FDSS; stronger effect = lower value. B-score at 10 µM. 100,000 tested, 4% active. AID 449739;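 active = single-dose well whose peak fluorescence ratio is a statistical outlier from its plate by either plate-standardised score or position-corrected B-score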
Numbers without * were called inactive; . = no result shown; [ ] = another dose, or the depositor's remark. An excerpt weighted towards active compounds, which were near 5.4% of everything screened.

SMILES | HIV Rev-RRE inh | EphB4 antag | hDAT+cocaine | Cav3 T inh
CCCC1S/C(=N/N=C/c2ccc(OC)cc2)N(Cc2ccccc2)C1=O (stereo unspecified) | 14 | 2 | -0.65 | -3.6*
O=C(CSCC(=O)N1CCCCC1)Nc1nc(-c2ccc(Cl)s2)cs1 | 6 | 10 | 0.78 | -5.2*
Clc1ccc(OCCSCc2nc3ccccc3[nH]2)cc1 | 15 | -3 | 0.52 | -8.3*
Oc1ccc2ccccc2c1/C=N/c1nccs1 | 10 | 0 | 0.15 | 0.51
Cc1cc(NC(=O)CSc2nnc(-c3c[nH]c4ccccc34)n2C)no1 | . | . | -0.36 | 0.44
Cn1c(-c2ccc(C=O)s2)nc2c3ccccc3c3ccccc3c21 | 81* | 7 | 1 | -5.5*
CC(=O)[C@@H]1[C@@H]2C(=O)N(c3ccc(F)c(Cl)c3)C(=O)[C@@H]2C2c3ccccc3C=CN21 (stereo partly specified) | . | . | 1.5 | -0.96
CCCc1cc2c(cc1NC(=O)c1ccc(C)cc1)OCO2 | -2 | 1 | 0.88 | -0.7
Cc1cccc(CSc2nnc(-c3cccs3)n2Cc2ccco2)c1 | 7 | 0 | 2.2 | -5.5*
Cc1csc(NC(=O)Cc2coc3cc(C)c(C(C)C)cc23)n1 | 25 | 9 | 1.6 | -6.1*
Cc1onc(-c2c(Cl)cccc2Cl)c1C(=O)N/N=C(\N)COc1ccc(Cl)cc1 | 1 | 0 | -0.76 | -5*
CCCNC(=O)c1c(N)n(-c2cc(OC)cc(OC)c2)c2nc3ccccc3nc12 | . | . | 0.046 | -6.5*
O=C(OCc1cnc(Cl)s1)c1cccc(Cl)c1Cl | 8 | -4 | -0.49 | -0.77
C1=CC2CC1CC2CN1CCN(Cc2ccccc2)CC1 (stereo unspecified) | -2 | -1 | 0.029 | 0.8
CCCOc1cccc(C(=O)Nc2cc(NC(=O)c3ccco3)ccc2OC)c1 | 4 | 4 | 1 | -6.4*
CCn1c(SCC(=O)Nc2oc(-c3ccccc3)c(-c3ccccc3)c2C#N)nnc1-c1ccncc1 | -1 | -3 | 0.45 | -2
O=C(Nc1cccc(F)c1)C1CC(=O)N(c2ccc(Cl)cc2)C1 (stereo unspecified) | 2 | -3 | 0.52 | -5.8*
CC1=C(C)C(=O)C(CCCCC#CCCCC#CCO)=C(C)C1=O | . | . | 0.26 | -4.1*
CC12CC(NC(=O)N1c1cccc(C(=O)NCc3ccc4c(c3)OCO4)c1)c1cc(Cl)ccc1O2 (stereo unspecified) | 8 | 2 | -0.15 | -3.7*
Cc1ccc(C)c(N(CC(=O)NCc2ccc3c(c2)OCO3)C(=O)CCC(=O)Nc2ccccn2)c1 | 4 | 0 | 0.24 | .
C=CCn1c(SCC(=O)Nc2cc3oc4ccccc4c3cc2OC)nnc1-c1cnccn1 | 0 | -2 | 2 | -4.2*
COc1cccc(NC(=O)Cc2cn(C)c3ccccc23)c1 | 5 | 1 | 1.1 | -4.5*
CCCn1c(=O)[nH]c2ccccc21 | 10 | 5 | -1.4 | 0.55
O=C(COc1ccc(Br)cc1)N1CCN(c2ccccc2)CC1 | 12 | -4 | 0.088 | -3.3*
O=C1c2cc(CO)cc(O)c2C(=O)c2c(O[C@@H]3OC(CO)[C@@H](O)[C@@H](O)[C@@H]3O)cccc21 (stereo partly specified) | . | . | -0.84 | 1.7
SMILES | HIV Rev-RRE inh | EphB4 antag | hDAT+cocaine | Cav3 T inh
O=C(c1ccccc1)c1ccc(CN2C(=O)c3ccccc3C2=O)o1 | 14 | -3 | 3.4* | -2.7
CC1(C)Cc2cccc(OCC(=O)Nc3cccnc3Cl)c2O1 | 3 | 1 | -0.46 | -0.24
N#C/C(=C(/O)CSc1ccccc1C(=O)O)c1nc2ccccc2s1 | 10 | 1 | 0.23 | -0.065
CCOC(=O)C1CCN(C(=O)c2ccc3snnc3c2)CC1 | 2 | -7 | -0.072 | 0.76
COc1cc([N+](=O)[O-])ccc1NC(=O)CCCOc1cccc(C)c1 | 17 | 8 | -0.17 | -3.4*
CNC(=S)N1C2CCC1CC(NC(=O)NC13CC4CC(CC(C4)C1)C3)C2 (stereo unspecified) | -3 | -4 | -0.54 | -0.13
CCCCOc1cccc(NC(=O)CSc2nccn2C)c1 | 2 | 0 | 2.7* | -0.21
CCN(CC)S(=O)(=O)c1cccc(-c2nnc(SCCOc3ccccc3C)o2)c1 | . | . | -0.072 | -4.7*
CCCOC(=O)c1c(NC(=O)CSc2nc(-c3ccco3)cc(C(F)(F)F)n2)sc(C(=O)OC)c1C | 8 | 5 | -0.6 | -5.2*
Cc1ccc(OCc2nnc(SCc3nc4ccccc4[nH]3)n2Cc2ccco2)cc1 | 8 | -6 | 0.092 | -8.5*
C=C1C(=O)[C@@]23[C@H](O)C[C@@H]4C(C)(C)CC[C@H](O)[C@]4(C)[C@@H]2C[C@H](O)[C@@H]1[C@H]3O | . | . | -4.8* | 0.47
OC1CCN(C(c2ccc3ncccc3c2)c2nnnn2C2CCCCC2)CC1 (stereo unspecified) | 4 | -2 | -0.0086 | -0.96
CCOC(=O)c1c(-c2ccccc2)csc1NC(=O)CSc1nnnn1C | 10 | 12 | -0.31 | -3.7
Cc1cc2ccccc2c(=O)n1CC(=O)NCC(=O)N(C)Cc1ccccc1 | . | . | -7.8* | -0.02
O=C(c1ccco1)N1CCN(C(=O)C2CCCO2)CC1 (stereo unspecified) | 4 | 6 | 0.44 | 0.72
CC(NC(=O)Nc1cccnc1)(C(F)(F)F)C(F)(F)F | 6 | 1 | -1.1 | -0.86
O=C(/C=C/c1ccc2c(c1)OCO2)NCCSCc1cccc(Cl)c1 | 8 | -14 | . | .
Cc1cc(C)cc(NC(=O)CSc2nnc(Cc3cccn3C)n2-c2ccc(F)cc2)c1 | -4 | -4 | 2.6* | -13*
CCN(CC)CCNc1nc(-c2ccccc2)c2c(c1C#N)CC(C)(C)OC2 | 3 | 2 | 0.0088 | -3.7*
COc1ccc(C(O)c2nc3ccccc3s2)cc1 (stereo unspecified) | 1 | -7 | -1.9* | .
Cc1ccc(C(C)NC(=O)c2c(C)noc2C)cc1C (stereo unspecified) | 5 | 8 | -0.14 | -3.8*
CCOc1ccc(C(=S)N2CCOCC2)cc1OCC | 3 | -5 | 1 | 0.055
CC(=O)NS(=O)(=O)c1ccc(NC(=O)c2ccc(Br)o2)cc1 | 6 | -6 | -8.4* | 0.021
CCn1c2ccccc2c2cc(NC(=O)c3ccc(Br)o3)ccc21 | 76* | 3 | 1 | -0.98
COc1ccc(NC(=S)N(CCc2nc3cc(C)c(C)cc3[nH]2)Cc2cccnc2)cc1 | -3 | -2 | 0.34 | -2.9
Cc1cc(NC(=O)CCC(=O)N(Cc2cccs2)C(C(=O)NC2CCCC2)c2ccncc2)no1 (stereo unspecified) | . | . | -0.22 | 0.82
CCCCCCN1C=CC(=C/C=C(\C#N)C(=O)OCC)C=C1 | 139*[fluorescence artefact?] | -1 | -2.1 | -3.3*
COc1ccc(-n2c(Cc3cccn3C)nnc2SCC(=O)Nc2ccc(C)c(Cl)c2)cc1 | . | . | 1.3 | -4.2*
